# Measured values as given in ChEMBL document CHEMBL5724801, “EUbOPEN Chemogenomics Library - Multiplex” (2024).
# “And” between values parts separate entries of the source, which are not always exact repeats. Identical values can stand only once.
# System: HEK-293T
# Test: Multiplex assay against HEK293T
# Format: toxicity, cell-based
# Conditions: human
# In short: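 Four dyes were applied at seeding to live cells: Hoechst33342, BioTracker Green Microtubule Cytoskeleton Dye, MitoTracker Red and Annexin V Alexa Fluor 680. Imaging after compound addition used a CQ1 microscope at 37°C and 5% CO2. CellPathfinder machine-learning gating then sorted cells into Hoechst high-intensity objects or normal cells, normal cells into healthy, pyknosed or fragmented nuclei, and pyknosed cells into mitotic or apoptotic, with tubulin, mitochondrial-mass and membrane-permeability phenotypes given as per cents of healthy-nucleus cells.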
# [1] = 12 h, 1 µM, compound concentration 1 uM
# [2] = 12 h, 10 µM, compound concentration 10 uM
# [3] = 24 h, 1 µM, compound concentration 1 uM
# [4] = 24 h, 10 µM, compound concentration 10 uM
# [5] = 48 h, 1 µM, compound concentration 1 uM
# [6] = 48 h, 10 µM, compound concentration 10 uM
smiles,measurement,setting,value
CN1CCC(C(=O)c2cccc(NC(=O)c3c(F)cc(F)cc3F)n2)CC1,Population Apoptotic (%),[1],32% and 52%
same,Population Fragmented Nuclei (%),[1],5%
same,Population Healthy Nuclei (%),[1],82%
same,Population Hoechst High Intensity Objects (%),[1],8% and 7%
same,Population Membrane Permeable-Phenotype (%),[1],0%
same,Population Mitochondria Different-Phenotype (%),[1],51% and 59%
same,Population Mitotic Cells (%),[1],67% and 47%
same,Population Normal (%),[1],91% and 92%
same,Population Pyknosed Nuclei (%),[1],11% and 12%
same,Population Tubulin-Different-Phenotype (%),[1],31% and 20%
same,Total Cell Count,[1],396 and 352
same,Population Apoptotic (%),[2],52% and 53%
same,Population Fragmented Nuclei (%),[2],6%
same,Population Healthy Nuclei (%),[2],80%
same,Population Hoechst High Intensity Objects (%),[2],8% and 10%
same,Population Membrane Permeable-Phenotype (%),[2],1% and 0%
same,Population Mitochondria Different-Phenotype (%),[2],55% and 77%
same,Population Mitotic Cells (%),[2],47% and 46%
same,Population Normal (%),[2],91% and 89%
same,Population Pyknosed Nuclei (%),[2],12% and 13%
same,Population Tubulin-Different-Phenotype (%),[2],50%
same,Total Cell Count,[2],445 and 401
same,Population Apoptotic (%),[3],26% and 42%
same,Population Fragmented Nuclei (%),[3],11% and 8%
same,Population Healthy Nuclei (%),[3],74% and 83%
same,Population Hoechst High Intensity Objects (%),[3],4% and 3%
same,Population Membrane Permeable-Phenotype (%),[3],0%
same,Population Mitochondria Different-Phenotype (%),[3],30% and 39%
same,Population Mitotic Cells (%),[3],73% and 57%
same,Population Normal (%),[3],95% and 96%
same,Population Pyknosed Nuclei (%),[3],13% and 7%
same,Population Tubulin-Different-Phenotype (%),[3],20% and 17%
same,Total Cell Count,[3],504 and 478
same,Population Apoptotic (%),[4],25% and 52%
same,Population Fragmented Nuclei (%),[4],10% and 8%
same,Population Healthy Nuclei (%),[4],76% and 81%
same,Population Hoechst High Intensity Objects (%),[4],6% and 8%
same,Population Membrane Permeable-Phenotype (%),[4],0%
same,Population Mitochondria Different-Phenotype (%),[4],48% and 64%
same,Population Mitotic Cells (%),[4],75% and 47%
same,Population Normal (%),[4],93% and 91%
same,Population Pyknosed Nuclei (%),[4],13% and 9%
same,Population Tubulin-Different-Phenotype (%),[4],41% and 34%
same,Total Cell Count,[4],583 and 467
same,Population Apoptotic (%),[5],22% and 34%
same,Population Fragmented Nuclei (%),[5],11% and 9%
same,Population Healthy Nuclei (%),[5],80% and 84%
same,Population Hoechst High Intensity Objects (%),[5],3%
same,Population Membrane Permeable-Phenotype (%),[5],1%
same,Population Mitochondria Different-Phenotype (%),[5],19% and 24%
same,Population Mitotic Cells (%),[5],77% and 65%
same,Population Normal (%),[5],96%
same,Population Pyknosed Nuclei (%),[5],7% and 5%
same,Population Tubulin-Different-Phenotype (%),[5],12% and 10%
same,Total Cell Count,[5],884 and 692
same,Population Apoptotic (%),[6],30% and 28%
same,Population Fragmented Nuclei (%),[6],13% and 10%
same,Population Healthy Nuclei (%),[6],79% and 81%
same,Population Hoechst High Intensity Objects (%),[6],4% and 7%
same,Population Membrane Permeable-Phenotype (%),[6],0%
same,Population Mitochondria Different-Phenotype (%),[6],35% and 42%
same,Population Mitotic Cells (%),[6],69% and 71%
same,Population Normal (%),[6],95% and 92%
same,Population Pyknosed Nuclei (%),[6],7%
same,Population Tubulin-Different-Phenotype (%),[6],23% and 25%
same,Total Cell Count,[6],803 and 671
CSc1ccccc1N1CCN(CCCCCC(=O)NC2CCCc3ccccc32)CC1.Cl (configuration not stated),Population Apoptotic (%),[1],45%
same,Population Fragmented Nuclei (%),[1],6%
same,Population Healthy Nuclei (%),[1],74%
same,Population Hoechst High Intensity Objects (%),[1],8% and 12%
same,Population Membrane Permeable-Phenotype (%),[1],0%
same,Population Mitochondria Different-Phenotype (%),[1],68% and 75%
same,Population Mitotic Cells (%),[1],54%
same,Population Normal (%),[1],91% and 87%
same,Population Pyknosed Nuclei (%),[1],18% and 19%
same,Population Tubulin-Different-Phenotype (%),[1],59% and 43%
same,Total Cell Count,[1],391 and 322
same,Population Apoptotic (%),[2],80% and 79%
same,Population Fragmented Nuclei (%),[2],8% and 5%
same,Population Healthy Nuclei (%),[2],68% and 74%
same,Population Hoechst High Intensity Objects (%),[2],15% and 16%
same,Population Membrane Permeable-Phenotype (%),[2],0%
same,Population Mitochondria Different-Phenotype (%),[2],97%
same,Population Mitotic Cells (%),[2],20%
same,Population Normal (%),[2],84% and 83%
same,Population Pyknosed Nuclei (%),[2],22% and 19%
same,Population Tubulin-Different-Phenotype (%),[2],59% and 65%
same,Total Cell Count,[2],316 and 304
same,Population Apoptotic (%),[3],36% and 41%
same,Population Fragmented Nuclei (%),[3],8%
same,Population Healthy Nuclei (%),[3],79% and 75%
same,Population Hoechst High Intensity Objects (%),[3],4% and 7%
same,Population Membrane Permeable-Phenotype (%),[3],0%
same,Population Mitochondria Different-Phenotype (%),[3],50% and 70%
same,Population Mitotic Cells (%),[3],63% and 58%
same,Population Normal (%),[3],95% and 92%
same,Population Pyknosed Nuclei (%),[3],11% and 16%
same,Population Tubulin-Different-Phenotype (%),[3],41% and 44%
same,Total Cell Count,[3],508 and 356
same,Population Apoptotic (%),[4],75% and 69%
same,Population Fragmented Nuclei (%),[4],5% and 7%
same,Population Healthy Nuclei (%),[4],70% and 73%
same,Population Hoechst High Intensity Objects (%),[4],21% and 20%
same,Population Membrane Permeable-Phenotype (%),[4],0%
same,Population Mitochondria Different-Phenotype (%),[4],98% and 97%
same,Population Mitotic Cells (%),[4],24% and 30%
same,Population Normal (%),[4],78% and 79%
same,Population Pyknosed Nuclei (%),[4],23% and 18%
same,Population Tubulin-Different-Phenotype (%),[4],53% and 48%
same,Total Cell Count,[4],303 and 315
same,Population Apoptotic (%),[5],32% and 45%
same,Population Fragmented Nuclei (%),[5],10%
same,Population Healthy Nuclei (%),[5],78% and 76%
same,Population Hoechst High Intensity Objects (%),[5],4% and 6%
same,Population Membrane Permeable-Phenotype (%),[5],0%
same,Population Mitochondria Different-Phenotype (%),[5],39% and 59%
same,Population Mitotic Cells (%),[5],67% and 54%
same,Population Normal (%),[5],95% and 93%
same,Population Pyknosed Nuclei (%),[5],10% and 13%
same,Population Tubulin-Different-Phenotype (%),[5],27% and 31%
same,Total Cell Count,[5],747 and 471
same,Population Apoptotic (%),[6],76% and 56%
same,Population Fragmented Nuclei (%),[6],11% and 13%
same,Population Healthy Nuclei (%),[6],73%
same,Population Hoechst High Intensity Objects (%),[6],28% and 18%
same,Population Membrane Permeable-Phenotype (%),[6],0%
same,Population Mitochondria Different-Phenotype (%),[6],97% and 93%
same,Population Mitotic Cells (%),[6],23% and 43%
same,Population Normal (%),[6],71% and 81%
same,Population Pyknosed Nuclei (%),[6],14% and 13%
same,Population Tubulin-Different-Phenotype (%),[6],67% and 56%
same,Total Cell Count,[6],365 and 385
